High-throughput results as filed in PubChem.
HTRA1 inhibitor = inhibitors of human serine peptidase HTRA1. Q92743. recombinant HTRA1, FP-rhodamine activity-based probe, fluorescence polarization. inhibition, % at 5.96 µM. 0.5% of 340,000 active; in the data active = inhibition above about 36%;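 note: 0% = enzyme with DMSO and 100% = wells lacking enzyme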
SIAE inh = blocks human sialic acid acetylesterase. Q9HAT2. SIAE FP-Rh probe binding, fluorescence polarization. inhibition, % at 9.66 µM. 0.69% of 370,000 active;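 active = inhibition above a cutoff: mean of compounds within the control limits plus 3 SD of those, cut at about 17% in these data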;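 note: 0% = plate median of compound wells and 100% = probe without SIAE protein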
pPAFAH inh = pPAFAH (human) enzyme inhibition | recombinant pPAFAH, FP-rhodamine probe fluorescence polarization | inhibition, % at 3.39 µM | 1.5% of 330,000 active;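 active = inhibition above the mean inhibition across the screen plus 3 SD, cut at about 25% in these data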;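 note: inhibitors block binding of the rhodamine activity-based probe so polarization drops; 0% = enzyme with DMSO and 100% = wells lacking pPAFAH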
mABHD4 FP = inhibitors of mouse ABHD4; Q8VD66; purified mABHD4, FP-Rh probe fluorescence polarization; inhibition, % at 8.92 µM; 0.54% of 370,000 active; AID 720543;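 active = inhibition exceeding the mean over every tested compound plus 3 SD, cut at about 30% in these data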;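 note: 0% = plate median of compound wells and 100% = S159A mutant with DMSO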
Target sequence (Q8VD66 whole entry, looked up): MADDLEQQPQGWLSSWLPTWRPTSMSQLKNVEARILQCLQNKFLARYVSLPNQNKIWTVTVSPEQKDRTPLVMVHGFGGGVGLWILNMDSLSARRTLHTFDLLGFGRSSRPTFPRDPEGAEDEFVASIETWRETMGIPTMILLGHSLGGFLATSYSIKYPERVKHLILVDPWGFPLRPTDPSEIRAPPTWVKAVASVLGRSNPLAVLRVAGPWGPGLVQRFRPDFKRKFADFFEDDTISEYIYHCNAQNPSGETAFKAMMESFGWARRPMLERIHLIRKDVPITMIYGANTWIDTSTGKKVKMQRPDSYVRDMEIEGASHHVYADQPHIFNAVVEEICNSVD
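Assay system: mABHD4 protein; medium: HEPES pH 7.0, NaCl, Pluronic buffer; dosing: 8.92 µM, single dose; schedule: 45 min + 60 min at 25 °C; signal: FP readout, ex 525 nm / em 598 nm; read-out: normalized percent inhibition of probe labeling; repeats: single replicate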
TCR CD3 inh = inhibitors of human TCR-CD3 interaction; TAMRA-labeled TCR probe fluorescence, biochemical; inhibition, % at 9.4 µM; 0.37% of 360,000 active; AID 651800;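 note: recombinant mutant TCR 2C K166C tagged with TAMRA read by polarization; 0% = receptor in buffer alone and 100% = receptor with positive control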
HTRA1 inh conf = HTRA1 (human) inhibition, confirmation; shares compounds with HTRA1 inhibitor; recombinant HTRA1, FP-rhodamine activity-based probe, fluorescence polarization; inhibition, % at 5.96 µM; 66% of 1,600 active; AID 540248;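 active = mean inhibition over three repeats above a set limit taken from the earlier primary screen, cut at about 37% in these data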;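 note: 0% = HTRA1 with DMSO and 100% = wells lacking HTRA1; inhibitors block probe binding so polarization drops and inhibition rises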
BSA TAMRA ctr = interferes with TAMRA-BSA probe, flagging TCR-CD3 hits | shares compounds with TCR CD3 inh | TAMRA-labeled BSA probe fluorescence counterscreen | inhibition, % at 9.4 µM | 10% of 1,200 active; in the data active = inhibition above about 23%;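 note: 0% = buffer low control and 100% = reference high control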
TCR-CD3 inh conf = TCR-CD3 interaction inhibition, confirmation | TAMRA-labeled TCR probe fluorescence binding assay | inhibition, % at 9.4 µM | shares compounds with TCR CD3 inh | 48% of 1,200 active
Starred values were filed as active, the others as inactive; · = no result given. Rows were chosen to be rich in hits. Some 2.3% of all compounds tested hit in one or more screens of this group. Cut-off read from the data, not from the text of the source, unless noted: active = inhibition above about 19%; inactive = the rest.

SMILES	HTRA1 inhibitor	SIAE inh	pPAFAH inh	mABHD4 FP	TCR CD3 inh	HTRA1 inh conf	BSA TAMRA ctr	TCR-CD3 inh conf
CCCCn1c(/C=C/c2ccco2)nc2ccccc21	5	-2	16	2	0	·	·	·
Cc1ccc2nc(-c3ccc(O)c(O)c3)cn2c1	45*	12	8	14	54*	74*	-3	28*
C=CCn1cccc(C(=O)Nc2ccc(Cl)cc2)c1=O	-9	1	8	-7	8	·	·	·
CC(=O)Oc1cc(C(=O)OCC(=O)N2CCc3ccccc3C2)cc(OC(C)=O)c1OC(C)=O	59*	12	33*	26	45*	83*	-18	15
NC(=S)N/N=C/c1c(O)c(Br)cc2oc3c(c12)CCCC3	53*	8	18	25	43*	48*	-16	28*
COCCCNC(=S)N/N=C/c1ccc(O)cc1O	·	13	7	2	20*	·	-16	-5
COc1ccc(Cn2ccc3ccc(-c4ccc5ccn(Cc6ccccc6)c5c4)cc32)cc1	·	-1	·	4	·	·	·	·
C=CCNC(=S)NNC(=O)c1cc(O)ccc1O	·	1	6	21	38*	·	-10	23*
NC(=O)c1cccc(N=Cc2cc(Cl)cc(Cl)c2O)c1	-2	11	·	6	6	·	·	·
Cc1cccc(NC(=O)CSc2nnc(-c3ccccc3)n2N)c1	-5	1	5	6	24*	·	2	0
Nc1ccn([C@@H]2O[C@H](CNC(=O)[C@H]3CCC(=O)N3)[C@@H](O)[C@H]2O)c(=O)n1	0	0	·	1	-2	·	·	·
COc1ccc(CCC(=O)Nc2nccs2)cc1OC	0	-14	-5	2	4	·	·	·
CCN(CC)S(=O)(=O)c1ccc(N2CCOCC2)c(NC(=O)c2cccc3ccccc23)c1	-23	2	9	7	9	·	·	·
COc1ccc(-c2cc(-c3nnc(SCc4cccc5ccccc45)n3N)[nH]n2)cc1	·	-3	·	-13	·	·	·	·
CCN(CC)C(=O)c1ncn2c1C(=O)N[C@H](C)C2	·	-4	·	-3	2	·	·	·
Nc1[nH]nc2nnc(-c3c(-c4ccccc4)nn4ccccc34)cc12	·	-1	·	-6	·	·	·	·
CC(=O)c1cccc(NC(=O)C(OC(=O)c2cccc(S(=O)(=O)N(C)c3ccccc3)c2)c2ccccc2)c1 (stereo not drawn)	-58	-26	-16	-49	31*	·	12	32*
CCN(CC)C(=O)[C@H]1C[C@H](CC(=O)NCC23CC4CC(CC(C4)C2)C3)C(=O)N2CCc3c([nH]c4cc(-c5ccco5)ccc34)[C@]12C	1	-5	-1	5	2	·	·	·
O=C(CCCN1C(=O)/C(=C/c2cccs2)SC1=S)NNC(=O)c1ccccc1O	57*	-9	14	8	31*	72*	-5	31*
COc1ccc(/C=C2\SC(=S)N(CCCC(=O)NNC(=O)c3ccccc3O)C2=O)cc1	33	-19	15	6	31*	·	-14	22*
COc1ccc(CN2CCC(CNC(=O)NCc3ccccc3)CC2)cc1	·	-6	·	4	·	·	·	·
O=C(N/N=C/c1cccnc1)c1cc(O)c(O)c(O)c1	45*	1	8	22	32*	12	-6	20*
COc1ccc(-c2cc(C(=O)NN=Cc3cccn3C)[nH]n2)cc1	·	2	·	3	·	·	·	·
CCCCCCNC(=O)C1CSCCS(=O)(=O)N1Cc1ccccc1 (stereo not drawn)	·	-2	·	-4	·	·	·	·
C=CCn1c(SCC(=O)c2ccc(O)c(O)c2)nnc1-c1cccc(Cl)c1	56*	3	28*	23	9	73*	·	·
CSCCC(C(=O)Nc1c(C)cccc1C)n1c(-c2ccc(C(F)(F)F)cc2)nc2ccccc21 (stereo not drawn)	·	1	·	-2	0	·	·	·
